Measurements reported in ChEMBL document CHEMBL2086318, “Synthesis and in vitro antimycobacterial activity of 2-methoxybenzanilides and their thioxo analogues” (Eur J Med Chem, 2012).
Values after ≈ are worked out from the molar mass of the structure shown.

Legend:
Assay type in all cases: functional
[1] = test system: Mycobacterium tuberculosis; test: Antimycobacterial activity against Mycobacterium tuberculosis My 331/88 after 14 days by micromethod; conditions: My 331/88, 336 h
In short: (§1)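 MIC by micromethod at 37 °C, read after 14 and 21 days. Inocula were M. tuberculosis My 331/88 at 10^-3 dilution and M. avium My 330/88 at 10^-5 dilution. Compounds added in DMSO across 1000, 500, 250, 125, 62.5, 32, 16, 8, 4, 2, 1 and 0.5; isoniazid standard in sterile water. MIC taken as the lowest concentration inhibiting growth.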

Mycobacterium kansasii [2] = test: Antimycobacterial activity against Mycobacterium kansasii My 6509/96 clinical isolate after 7 days by micromethod; conditions: My 6509/96, 168 h
Mycobacterium avium [3] = test: Antimycobacterial activity against Mycobacterium avium My 330/88 after 21 days by micromethod; conditions: My 330/88, 504 h
Mycobacterium avium [4] = test: Antimycobacterial activity against Mycobacterium avium My 330/88 after 14 days by micromethod; conditions: My 330/88, 336 h
Mycobacterium kansasii [5] = test: Antimycobacterial activity against Mycobacterium kansasii My 6509/96 clinical isolate after 21 days by micromethod; conditions: My 6509/96, 504 h
Mycobacterium kansasii [6] = test: Antimycobacterial activity against Mycobacterium kansasii My 235/80 after 14 days by micromethod; conditions: My 235/80, 336 h
Mycobacterium kansasii [7] = test: Antimycobacterial activity against Mycobacterium kansasii My 235/80 after 21 days by micromethod; conditions: My 235/80, 504 h
Mycobacterium kansasii [8] = test: Antimycobacterial activity against Mycobacterium kansasii My 235/80 after 7 days by micromethod; conditions: My 235/80, 168 h
[9] = test system: Mycobacterium tuberculosis; test: Antimycobacterial activity against Mycobacterium tuberculosis My 331/88 after 21 days by micromethod; conditions: My 331/88, 504 h; in short: as §1
Mycobacterium kansasii [10] = test: Antimycobacterial activity against Mycobacterium kansasii My 6509/96 clinical isolate after 14 days by micromethod; conditions: My 6509/96, 336 h

Compound	MIC [1] [µM]	MIC (Mycobacterium kansasii [2]) [µM]	MIC (Mycobacterium avium [3]) [µM]	MIC (Mycobacterium avium [4]) [µM]	MIC (Mycobacterium kansasii [5]) [µM]	MIC (Mycobacterium kansasii [6]) [µM]	MIC (Mycobacterium kansasii [7]) [µM]	MIC (Mycobacterium kansasii [8]) [µM]	MIC [9] [µM]	MIC (Mycobacterium kansasii [10]) [µM]
COc1cc(Cl)ccc1C(=O)Nc1ccc(Cl)c(Cl)c1	125 (≈ 41.3 µg/mL)	125 (≈ 41.3 µg/mL)	125 (≈ 41.3 µg/mL)	125 (≈ 41.3 µg/mL)	125 (≈ 41.3 µg/mL)	125 (≈ 41.3 µg/mL)	125 (≈ 41.3 µg/mL)	125 (≈ 41.3 µg/mL)	125 (≈ 41.3 µg/mL)	125 (≈ 41.3 µg/mL)
COc1ccc(Cl)cc1C(=O)Nc1ccc([N+](=O)[O-])cc1	125 (≈ 38.3 µg/mL)	125 (≈ 38.3 µg/mL)	125 (≈ 38.3 µg/mL)	125 (≈ 38.3 µg/mL)	125 (≈ 38.3 µg/mL)	125 (≈ 38.3 µg/mL)	125 (≈ 38.3 µg/mL)	125 (≈ 38.3 µg/mL)	125 (≈ 38.3 µg/mL)	125 (≈ 38.3 µg/mL)
COc1ccc(Cl)cc1C(=S)Nc1ccc([N+](=O)[O-])cc1	32 (≈ 10.3 µg/mL)	125 (≈ 40.3 µg/mL)	250 (≈ 80.7 µg/mL)	250 (≈ 80.7 µg/mL)	250 (≈ 80.7 µg/mL)	250 (≈ 80.7 µg/mL)	250 (≈ 80.7 µg/mL)	125 (≈ 40.3 µg/mL)	32 (≈ 10.3 µg/mL)	250 (≈ 80.7 µg/mL)
COc1ccc(Cl)cc1C(=S)Nc1cccc(C(F)(F)F)c1	16 (≈ 5.53 µg/mL)	8 (≈ 2.77 µg/mL)	32 (≈ 11.1 µg/mL)	32 (≈ 11.1 µg/mL)	16 (≈ 5.53 µg/mL)	16 (≈ 5.53 µg/mL)	16 (≈ 5.53 µg/mL)	8 (≈ 2.77 µg/mL)	16 (≈ 5.53 µg/mL)	16 (≈ 5.53 µg/mL)
O=C(Nc1ccc(Cl)cc1)c1ccc(Cl)cc1O	4 (≈ 1.13 µg/mL)	–	8 (≈ 2.26 µg/mL)	8 (≈ 2.26 µg/mL)	–	4 (≈ 1.13 µg/mL)	8 (≈ 2.26 µg/mL)	–	4 (≈ 1.13 µg/mL)	–
O=C(Nc1ccc(Cl)c(Cl)c1)c1cc(Cl)ccc1O	4 (≈ 1.27 µg/mL)	–	16 (≈ 5.07 µg/mL)	16 (≈ 5.07 µg/mL)	–	4 (≈ 1.27 µg/mL)	4 (≈ 1.27 µg/mL)	–	8 (≈ 2.53 µg/mL)	–
COc1cc(Cl)ccc1C(=O)Nc1cccc(C(F)(F)F)c1	250 (≈ 82.4 µg/mL)	125 (≈ 41.2 µg/mL)	125 (≈ 41.2 µg/mL)	125 (≈ 41.2 µg/mL)	125 (≈ 41.2 µg/mL)	250 (≈ 82.4 µg/mL)	250 (≈ 82.4 µg/mL)	125 (≈ 41.2 µg/mL)	250 (≈ 82.4 µg/mL)	125 (≈ 41.2 µg/mL)
O=C(Nc1ccc(Cl)cc1)c1cc(Cl)ccc1O	4 (≈ 1.13 µg/mL)	–	8 (≈ 2.26 µg/mL)	8 (≈ 2.26 µg/mL)	–	8 (≈ 2.26 µg/mL)	8 (≈ 2.26 µg/mL)	–	4 (≈ 1.13 µg/mL)	–
COc1ccc(Cl)cc1C(=S)Nc1ccc(Cl)c(Cl)c1	8 (≈ 2.77 µg/mL)	62.5 (≈ 21.7 µg/mL)	62.5 (≈ 21.7 µg/mL)	32 (≈ 11.1 µg/mL)	125 (≈ 43.3 µg/mL)	62.5 (≈ 21.7 µg/mL)	62.5 (≈ 21.7 µg/mL)	32 (≈ 11.1 µg/mL)	8 (≈ 2.77 µg/mL)	125 (≈ 43.3 µg/mL)
COc1ccc(Cl)cc1C(=O)Nc1ccc(C(F)(F)F)cc1	250 (≈ 82.4 µg/mL)	62.5 (≈ 20.6 µg/mL)	250 (≈ 82.4 µg/mL)	250 (≈ 82.4 µg/mL)	250 (≈ 82.4 µg/mL)	500 (≈ 165 µg/mL)	500 (≈ 165 µg/mL)	125 (≈ 41.2 µg/mL)	250 (≈ 82.4 µg/mL)	250 (≈ 82.4 µg/mL)
O=C(Nc1ccc([N+](=O)[O-])cc1)c1cc(Cl)ccc1O	4 (≈ 1.17 µg/mL)	–	8 (≈ 2.34 µg/mL)	8 (≈ 2.34 µg/mL)	–	4 (≈ 1.17 µg/mL)	4 (≈ 1.17 µg/mL)	–	8 (≈ 2.34 µg/mL)	–
O=C(Nc1cccc([N+](=O)[O-])c1)c1ccc(Cl)cc1O	8 (≈ 2.34 µg/mL)	–	16 (≈ 4.68 µg/mL)	16 (≈ 4.68 µg/mL)	–	16 (≈ 4.68 µg/mL)	16 (≈ 4.68 µg/mL)	–	8 (≈ 2.34 µg/mL)	–
COc1ccc(Cl)cc1C(=O)Nc1cccc(Cl)c1	250 (≈ 74 µg/mL)	125 (≈ 37 µg/mL)	250 (≈ 74 µg/mL)	250 (≈ 74 µg/mL)	250 (≈ 74 µg/mL)	250 (≈ 74 µg/mL)	250 (≈ 74 µg/mL)	62.5 (≈ 18.5 µg/mL)	250 (≈ 74 µg/mL)	250 (≈ 74 µg/mL)
COc1ccc(Cl)cc1C(=O)Nc1ccc(Br)cc1	16 (≈ 5.45 µg/mL)	32 (≈ 10.9 µg/mL)	32 (≈ 10.9 µg/mL)	16 (≈ 5.45 µg/mL)	62.5 (≈ 21.3 µg/mL)	62.5 (≈ 21.3 µg/mL)	62.5 (≈ 21.3 µg/mL)	62.5 (≈ 21.3 µg/mL)	16 (≈ 5.45 µg/mL)	62.5 (≈ 21.3 µg/mL)
COc1cc(Cl)ccc1C(=O)Nc1ccc([N+](=O)[O-])cc1	250 (≈ 76.7 µg/mL)	125 (≈ 38.3 µg/mL)	250 (≈ 76.7 µg/mL)	250 (≈ 76.7 µg/mL)	125 (≈ 38.3 µg/mL)	250 (≈ 76.7 µg/mL)	250 (≈ 76.7 µg/mL)	125 (≈ 38.3 µg/mL)	250 (≈ 76.7 µg/mL)	125 (≈ 38.3 µg/mL)
COc1ccc(Cl)cc1C(=O)Nc1ccc(Cl)cc1	62.5 (≈ 18.5 µg/mL)	62.5 (≈ 18.5 µg/mL)	62.5 (≈ 18.5 µg/mL)	62.5 (≈ 18.5 µg/mL)	125 (≈ 37 µg/mL)	250 (≈ 74 µg/mL)	250 (≈ 74 µg/mL)	62.5 (≈ 18.5 µg/mL)	62.5 (≈ 18.5 µg/mL)	125 (≈ 37 µg/mL)
COc1ccc(Cl)cc1C(=S)Nc1cccc(Br)c1	32 (≈ 11.4 µg/mL)	32 (≈ 11.4 µg/mL)	32 (≈ 11.4 µg/mL)	32 (≈ 11.4 µg/mL)	32 (≈ 11.4 µg/mL)	32 (≈ 11.4 µg/mL)	32 (≈ 11.4 µg/mL)	16 (≈ 5.71 µg/mL)	32 (≈ 11.4 µg/mL)	32 (≈ 11.4 µg/mL)
